ChEMBL document CHEMBL1138107, “Novel non-nucleobase inhibitors of Staphylococcus aureus DNA polymerase IIIC” (Bioorg Med Chem Lett, 2006)
Converted amounts (≈) assume the structure as drawn. The source made the active and inactive calls. No cut-off for these calls is given here.

Key:
[1] = target: T1, DNA polymerase III PolC-type (Staphylococcus aureus) (UniProt P0C1P9); experiment: Inhibition of DNA polymerase3C from Staphylococcus aureus at 100 uM
T1 sequence (whole entry): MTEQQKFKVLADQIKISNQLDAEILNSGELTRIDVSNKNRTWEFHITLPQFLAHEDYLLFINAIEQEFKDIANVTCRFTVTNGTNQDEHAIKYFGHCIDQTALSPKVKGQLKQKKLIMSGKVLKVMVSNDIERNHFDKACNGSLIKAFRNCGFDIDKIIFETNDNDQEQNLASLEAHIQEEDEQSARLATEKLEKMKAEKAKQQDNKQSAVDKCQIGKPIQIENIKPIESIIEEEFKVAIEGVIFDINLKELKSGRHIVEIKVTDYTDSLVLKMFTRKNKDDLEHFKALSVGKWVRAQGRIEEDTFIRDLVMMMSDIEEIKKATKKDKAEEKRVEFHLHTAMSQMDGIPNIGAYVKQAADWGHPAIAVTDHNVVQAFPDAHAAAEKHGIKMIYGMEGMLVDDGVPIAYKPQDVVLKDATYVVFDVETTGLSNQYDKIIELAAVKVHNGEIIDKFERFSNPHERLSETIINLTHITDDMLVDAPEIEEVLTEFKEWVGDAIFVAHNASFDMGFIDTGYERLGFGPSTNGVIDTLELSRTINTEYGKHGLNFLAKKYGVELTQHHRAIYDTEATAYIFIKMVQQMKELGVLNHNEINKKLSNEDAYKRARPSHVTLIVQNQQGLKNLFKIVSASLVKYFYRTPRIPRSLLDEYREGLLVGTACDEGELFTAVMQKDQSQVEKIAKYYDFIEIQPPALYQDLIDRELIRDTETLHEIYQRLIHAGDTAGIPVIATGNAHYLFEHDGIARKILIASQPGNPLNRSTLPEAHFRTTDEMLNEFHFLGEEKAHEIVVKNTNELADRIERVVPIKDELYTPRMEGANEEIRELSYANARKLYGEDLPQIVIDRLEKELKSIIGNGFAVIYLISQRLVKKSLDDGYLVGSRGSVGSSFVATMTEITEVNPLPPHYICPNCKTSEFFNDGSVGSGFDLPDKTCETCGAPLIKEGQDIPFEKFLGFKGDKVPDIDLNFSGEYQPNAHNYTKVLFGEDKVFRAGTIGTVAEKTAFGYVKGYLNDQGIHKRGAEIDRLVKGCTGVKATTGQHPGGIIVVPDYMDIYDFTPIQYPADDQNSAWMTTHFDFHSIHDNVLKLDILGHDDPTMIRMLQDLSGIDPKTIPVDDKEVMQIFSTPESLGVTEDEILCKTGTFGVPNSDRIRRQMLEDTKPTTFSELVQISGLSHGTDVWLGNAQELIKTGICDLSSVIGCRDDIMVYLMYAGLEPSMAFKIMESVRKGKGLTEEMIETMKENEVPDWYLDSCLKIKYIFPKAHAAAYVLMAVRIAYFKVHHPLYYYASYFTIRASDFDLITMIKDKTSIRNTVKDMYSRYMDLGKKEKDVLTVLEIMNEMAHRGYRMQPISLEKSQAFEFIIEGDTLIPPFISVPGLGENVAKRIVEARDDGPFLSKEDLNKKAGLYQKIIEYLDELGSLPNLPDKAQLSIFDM
How it was run: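 PolC oligonucleotide-primed incorporation of [³H]dTTP was run with 125 ng purified enzyme for 30 min at 37 °C. It was quenched with EDTA, filter-bound on DE81 and counted by liquid scintillation. Compounds were screened in triplicate at 10, 50 and 100.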

Staphylococcus aureus [2] = experiment: Antimicrobial activity against Staphylococcus aureus (RN4220); type: functional
HeLa = experiment: Cytotoxicity against HeLa cell line by MTS assay; type: functional, cell-based; details: Homo sapiens
How it was run: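 HeLa cells (2 × 10⁴/well) in DMEM with 1% bovine growth serum were exposed to compound at 100, 50, 25 and 12.5 for 18 h at 37 °C under 5% CO₂. Viability was read as MTS reduction to formazan, by absorbance at 490 nm.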

Staphylococcus aureus [3] = experiment: Antimicrobial activity against Staphylococcus aureus (RN4220) in presence of 50% of human serum; type: functional
[4] = target: T2, DNA polymerase III PolC-type (Staphylococcus aureus, UniProt P0C1P9); experiment: Inhibition of DNA polymerase3C from Staphylococcus aureus
T2 sequence (P0C1P9 whole entry): T1 sequence (whole entry)
How it was run: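 Purified PolC (125 ng) started the reaction with a double-stranded oligonucleotide substrate, dATP, dCTP, low dGTP and [³H]dTTP (1 Ci/mmol) in Tris-HCl pH 7.5 buffer with glycerol, EDTA, DTT, IgG and 8 mM MgCl₂. Incubation was 30 min at 37 °C, stopped with 20 mM EDTA, then spotted on DE81 filters, washed and counted by scintillation. IC50 came from a 12-point, roughly 2-fold serial dilution, run in triplicate.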

Staphylococcus aureus [5] = experiment: Inhibition of DNA replication utilizing Staphylococcus aureus replication proteins in presence of reduced dATP concentrations; type: functional, organism-based
How it was run: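 The replication assay used a singly primed circular ssM13 template copied by S. aureus PolC, with β clamp, δδ′/τ clamp loader and SSB. [³H]dTTP incorporation was measured in streptavidin-coated scintillation plates, with the dATP concentration reduced to sensitize the assay to dATP analogs.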

Hepatocyte = experiment: Cytotoxicity against human hepatocytes by measure of ATP production at 100 uM; type: functional, cell-based
How it was run: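 Cryopreserved primary human hepatocytes (1 × 10⁴/well) in Krebs–Henseleit buffer were incubated with compound at 100, 50, 25 and 12.5 for 2 h at 37 °C under 5% CO₂. ATP content was then measured by luminescence after adding luciferin and luciferase.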

inhibition [1] [%]	MIC (Staphylococcus aureus [2]; read-out: MIC) [mg/L]	MIC (Staphylococcus aureus [3]) [mg/L]	IC50 [4] [µM]	MIC (Staphylococcus aureus [2]) [mg/L]	IC50 (Staphylococcus aureus [5]) [µM]	Structure (SMILES)	Activity (HeLa)	Activity (Hepatocyte)
91	8 (≈ 19.9 µM)	–	–	–	–	N#Cc1ccc(OCCCc2c(O)nc(Nc3ccc4c(c3)CCC4)nc2O)cc1	Not toxic	–
5	> 128	> 128	–	–	–	Nc1cc(O)nc(Nc2ccc3c(c2)CCC3)n1	Not toxic	–
36	–	32	104	16 (≈ 65.5 µM)	28	CCc1cc(Nc2nc(N)cc(O)n2)ccc1C	Not toxic	–
35	> 128	–	–	–	–	Oc1nc(Nc2ccc3c(c2)CCC3)nc(O)c1CCCCc1ccccc1	Not toxic	–
81	16 (≈ 38.2 µM)	–	–	–	–	CCc1cc(Nc2nc(O)c(CCCc3ccc(C#N)cc3OC)c(O)n2)ccc1C	Not toxic	–
85	64 (≈ 151 µM)	–	5.1	–	–	O=[N+]([O-])c1ccc(OCCCc2c(O)nc(Nc3ccc4c(c3)CCC4)nc2O)nc1	Not toxic	–
53	1 (≈ 3.31 µM)	> 128	–	–	–	C=CCc1c(O)nc(Nc2ccc3c(c2)CCC3)nc1Cl	Not toxic	–
81	16 (≈ 49.2 µM)	–	–	–	–	C=CCCCCc1c(O)nc(Nc2ccc3c(c2)CCC3)nc1O	Not toxic	–
–	–	–	2.3	–	–	C=CCc1c(Cl)nc(Nc2ccc3c(c2)CCC3)[nH]c1=O	–	–
17	> 128	> 128	–	–	> 100	Nc1nc(Nc2ccc3c(c2)CCC3)nc(O)c1Cc1ccccc1	Not toxic	–
69	128 (≈ 347 µM)	–	–	–	–	Oc1nc(Nc2ccc3c(c2)CCC3)nc(O)c1CCCN1CCCCC1	Not toxic	–
–	–	–	11.6	–	–	COc1ccc(OCCCc2c(O)nc(Nc3ccc4c(c3)CCC4)[nH]c2=O)cc1	–	–
90	8 (≈ 24 µM)	–	37	–	–	Oc1nc(Nc2ccc3c(c2)CCC3)nc(O)c1Cc1ccccc1	Not toxic	–
81	16 (≈ 39.3 µM)	–	–	–	–	COc1ccc(OCCCc2c(O)nc(Nc3ccc4c(c3)CCC4)nc2O)cc1	Not toxic	–
–	–	–	5.6	–	–	N#Cc1ccc(OCCCc2c(O)nc(Nc3ccc4c(c3)CCC4)[nH]c2=O)cc1	–	–
33	128 (≈ 430 µM)	> 128	–	–	–	C=CCc1c(O)nc(Nc2ccc3c(c2)CCC3)nc1OC	Not toxic	–
–	–	–	164	–	–	C=CCc1c(N)nc(Nc2ccc(C)c(CC)c2)[nH]c1=O	–	–
7	> 128	> 128	–	–	–	CCCc1cnc(Nc2ccc3c(c2)CCC3)nc1O	Not toxic	–
46	16 (≈ 42.1 µM)	> 128	–	–	–	Oc1nc(Nc2ccc3c(c2)CCC3)nc(Cl)c1CCCc1ccccc1	Not toxic	–
–	–	–	3	–	–	O=c1[nH]c(Nc2ccc3c(c2)CCC3)nc(O)c1CCCc1ccccc1	–	–
74	64 (≈ 147 µM)	–	–	–	–	COC(=O)c1ccc(OCCCc2c(O)nc(Nc3ccc4c(c3)CCC4)nc2O)cc1	Not toxic	–
87	8 (≈ 26.9 µM)	–	17.9	–	–	C=CCCc1c(O)nc(Nc2ccc3c(c2)CCC3)nc1O	Not toxic	–

inhibition [1] [%]	MIC (Staphylococcus aureus [2]; read-out: MIC) [mg/L]	MIC (Staphylococcus aureus [3]) [mg/L]	IC50 [4] [µM]	MIC (Staphylococcus aureus [2]) [mg/L]	IC50 (Staphylococcus aureus [5]) [µM]	Structure (SMILES)	Activity (HeLa)	Activity (Hepatocyte)
–	–	–	31	–	–	C=CCc1c(O)nc(Nc2ccc3c(c2)CCC3)[nH]c1=O	–	–
90	> 128	–	–	–	–	O=C(O)c1ccc(OCCCc2c(O)nc(Nc3ccc4c(c3)CCC4)nc2O)cc1	Not toxic	–
70	4 (≈ 9.47 µM)	–	–	–	–	O=[N+]([O-])c1ccc(OCCCc2c(O)nc(Nc3ccc4c(c3)CCC4)nc2O)cc1	Not toxic	–
68	8 (≈ 23 µM)	–	18	–	–	Oc1nc(Nc2ccc3c(c2)CCC3)nc(O)c1CCc1ccccc1	Not toxic	–
12	> 128	> 128	–	–	7.9	CCc1cc(Nc2nc(N)c(CCCc3ccccc3)c(O)n2)ccc1C	Not toxic	–
67	8 (≈ 20.4 µM)	–	14	–	–	Oc1nc(Nc2ccc3c(c2)CCC3)nc(O)c1CCCCOc1ccccc1	Not toxic	–
65	16 (≈ 56.5 µM)	> 128	–	–	–	C=CCc1c(O)nc(Nc2ccc3c(c2)CCC3)nc1O	Not toxic	inactive
-0	> 128	> 128	–	–	> 100	Nc1nc(Nc2ccc3c(c2)CCC3)nc(O)c1CCCc1ccccc1	Not toxic	–
74	16 (≈ 44 µM)	–	–	–	–	Oc1nc(Nc2ccc3c(c2)CCC3)nc(O)c1CCOc1ccccc1	Not toxic	–
–	–	–	2.6	–	–	O=c1[nH]c(Nc2ccc3c(c2)CCC3)nc(O)c1CCCOc1ccc([N+](=O)[O-])cc1	–	–
72	8 (≈ 17.7 µM)	–	–	–	–	COc1cc(OCCCc2c(O)nc(Nc3ccc4c(c3)CCC4)nc2O)ccc1[N+](=O)[O-]	Not toxic	–
89	16 (≈ 51.4 µM)	–	–	–	–	C=CCCCc1c(O)nc(Nc2ccc3c(c2)CCC3)nc1O	Not toxic	–
32	8 (≈ 28.1 µM)	32	–	–	7.7	C=CCc1c(N)nc(Nc2ccc(C)c(CC)c2)nc1O	Not toxic	–
74	128 (≈ 425 µM)	–	–	–	–	OCCCc1c(O)nc(Nc2ccc3c(c2)CCC3)nc1O	Not toxic	–
40	> 128	–	–	–	–	NCCCc1c(O)nc(Nc2ccc3c(c2)CCC3)nc1O	Not toxic	–
94	8 (≈ 23.9 µM)	–	4	–	–	CCc1cc(Nc2nc(O)c(Cc3ccccc3)c(O)n2)ccc1C	Not toxic	inactive
–	–	–	9	–	–	Nc1ccc(OCCCc2c(O)nc(Nc3ccc4c(c3)CCC4)[nH]c2=O)cc1	–	–
3	> 128	> 128	–	–	9.7	CCc1cc(Nc2nc(N)c(Cc3ccccc3)c(O)n2)ccc1C	Not toxic	–
–	–	–	7.7	–	–	C=CCc1c(O)nc(Nc2ccc(C)c(CC)c2)[nH]c1=O	–	–
95	16 (≈ 37 µM)	–	3	–	–	COc1cc(C#N)ccc1OCCCc1c(O)nc(Nc2ccc3c(c2)CCC3)nc1O	Not toxic	inactive
83	> 64	–	–	–	–	Nc1ccc(OCCCc2c(O)nc(Nc3ccc4c(c3)CCC4)nc2O)cc1	Not toxic	–
